Numbering of substitutions follows the chain as printed. Calls of active or inactive are those of the source. No cut-off for these calls is given here.

For series [1], the target named is T1, Lysosomal acid glucosylceramidase (Homo sapiens, UniProt P04062).
T1 sequence (P04062 whole entry): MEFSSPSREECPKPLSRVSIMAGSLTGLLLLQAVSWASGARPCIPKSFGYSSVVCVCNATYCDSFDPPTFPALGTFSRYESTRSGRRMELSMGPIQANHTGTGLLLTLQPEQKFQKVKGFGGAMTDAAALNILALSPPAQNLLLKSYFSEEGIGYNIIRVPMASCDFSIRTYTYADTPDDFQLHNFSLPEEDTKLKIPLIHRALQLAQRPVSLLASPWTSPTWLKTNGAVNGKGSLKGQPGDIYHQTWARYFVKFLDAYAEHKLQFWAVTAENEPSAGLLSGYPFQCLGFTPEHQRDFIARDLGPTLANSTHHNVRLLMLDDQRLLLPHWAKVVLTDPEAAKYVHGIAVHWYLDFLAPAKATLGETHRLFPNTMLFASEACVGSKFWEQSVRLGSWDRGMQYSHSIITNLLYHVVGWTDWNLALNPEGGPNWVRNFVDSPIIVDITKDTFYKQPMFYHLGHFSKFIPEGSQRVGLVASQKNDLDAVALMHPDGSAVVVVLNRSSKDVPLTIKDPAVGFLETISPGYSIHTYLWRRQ
Nature of the series: Competitive inhibition of wild type human glucocerebrosidase using 4-methylumbelliferyl beta-D-glucopyranoside as substrate after 15 mins by Dixon and Line-Weaver Burk plot analysis […].

Series [2] deals with Lysosomal alpha-glucosidase (Homo sapiens) (UniProt P10253). Kind of series: Inhibition of human lysosomal alpha-glucosidase using 4-methylumbelliferyl alpha-D-glucopyranoside as substrate at 200 uM by fluorimetric analysis. Put shortly: (§1)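 Enzyme source was a lysosomal-enzyme-enriched ConA-bound human placental fraction, run in 100 mM citrate–phosphate pH 4.5 with 0.025% human serum albumin at 37 °C. Compound was tested at 200 μM in triplicate. An equal volume of 4-MU substrate was added: α-Glc 3.0 mM (α-glucosidase), α-Gal 1.0 mM (α-galactosidase), β-Gal 0.5 mM (β-galactosidase). Reactions were stopped with 4-fold excess 100 mM aminomethylpropanol and fluorescence read at 365/460 nm.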

The species entered for series [3] is Homo sapiens. Nature of the series: Inhibition of human lysosomal alpha-galactosidase using 4-methylumbelliferyl alpha-D-galactopyranoside as substrate at 200 uM by fluorimetric analysis. A digest of the protocol:
as §1

Series [4] concerns the target T2, Beta-galactosidase (Homo sapiens) (UniProt P16278).
T2 sequence (whole entry): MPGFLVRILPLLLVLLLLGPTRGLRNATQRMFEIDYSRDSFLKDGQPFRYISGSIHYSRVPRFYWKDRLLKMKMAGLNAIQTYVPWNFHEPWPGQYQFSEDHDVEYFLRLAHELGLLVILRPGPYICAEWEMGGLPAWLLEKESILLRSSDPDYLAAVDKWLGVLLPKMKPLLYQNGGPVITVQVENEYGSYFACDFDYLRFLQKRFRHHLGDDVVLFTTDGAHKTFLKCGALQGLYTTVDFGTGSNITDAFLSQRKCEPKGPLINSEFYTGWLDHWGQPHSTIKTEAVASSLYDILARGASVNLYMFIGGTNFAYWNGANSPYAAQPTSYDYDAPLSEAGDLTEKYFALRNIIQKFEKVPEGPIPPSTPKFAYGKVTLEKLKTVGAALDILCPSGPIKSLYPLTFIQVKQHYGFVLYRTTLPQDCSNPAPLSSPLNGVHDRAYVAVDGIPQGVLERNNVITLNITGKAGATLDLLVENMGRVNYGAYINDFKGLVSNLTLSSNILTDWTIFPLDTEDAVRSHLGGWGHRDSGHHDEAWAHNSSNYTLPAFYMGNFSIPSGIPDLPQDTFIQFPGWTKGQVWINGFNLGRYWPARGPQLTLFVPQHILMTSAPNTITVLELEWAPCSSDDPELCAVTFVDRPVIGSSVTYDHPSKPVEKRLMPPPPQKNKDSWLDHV
Kind of series: Inhibition of human lysosomal beta-galactosidase using 4-methylumbelliferyl beta-Dgalactopyranoside as substrate at 200 uM by fluorimetric analysis. Put shortly:
as §1

The target in series [5] is T3, Lysosomal acid glucosylceramidase (Homo sapiens) (UniProt P04062).
T3 sequence (whole entry): T1 sequence (P04062 whole entry)
Nature of the series: Thermal denaturation of human glucocerebrosidase by differential scanning fluorimetry assessed as change in melting temperature at 100 uM and pH 7.

For series [6], the system named is T4, Lysosomal acid glucosylceramidase (Homo sapiens), P04062 [N409S].
T4 sequence (whole entry): T1 sequence (P04062 whole entry) with N409S
Nature of the series: Activation of intracellular glucocerebrosidase p.N370S mutant in gaucher patient fibroblast using 4-methylumbelliferyl beta-D-glucopyranoside as substrate relative to control.

The species entered for series [7] is Homo sapiens. Kind of series: Activation of intracellular glucocerebrosidase p.L444P mutant in gaucher patient fibroblast using 4-methylumbelliferyl beta-D-glucopyranoside as substrate relative to control.
The test system of series [8] is T4, Lysosomal acid glucosylceramidase (Homo sapiens), P04062 [N409S]. Nature of the series: Activation of intracellular glucocerebrosidase p.N370S mutant in gaucher patient fibroblast using 4-methylumbelliferyl beta-D-glucopyranoside as substrate assessed as concentration at which 50% of maximum increase in activity.
For series [9], the species on record is Homo sapiens. Nature of the series: Activation of intracellular glucocerebrosidase p.L444P mutant in gaucher patient fibroblast using 4-methylumbelliferyl beta-D-glucopyranoside as substrate assessed as concentration at which 50% of maximum increase in activity.
Series [10] deals with T5, Cytosolic beta-glucosidase (Homo sapiens, UniProt Q9H227).
T5 sequence (Q9H227 whole entry): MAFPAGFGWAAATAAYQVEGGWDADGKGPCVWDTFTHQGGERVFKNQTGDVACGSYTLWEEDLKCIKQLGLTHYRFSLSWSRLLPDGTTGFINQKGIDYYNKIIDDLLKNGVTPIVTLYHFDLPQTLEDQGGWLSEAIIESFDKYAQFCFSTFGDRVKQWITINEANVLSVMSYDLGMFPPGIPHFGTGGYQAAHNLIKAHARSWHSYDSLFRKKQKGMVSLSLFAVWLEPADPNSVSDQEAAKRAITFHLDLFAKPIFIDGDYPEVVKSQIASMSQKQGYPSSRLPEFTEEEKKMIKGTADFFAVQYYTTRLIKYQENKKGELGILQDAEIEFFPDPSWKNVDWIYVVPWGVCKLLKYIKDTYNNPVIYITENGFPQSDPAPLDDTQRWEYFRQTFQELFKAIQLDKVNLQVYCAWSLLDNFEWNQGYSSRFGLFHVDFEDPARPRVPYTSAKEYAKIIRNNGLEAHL
Kind of series: Inhibition of human cytosolic beta-glucosidase using 4-methylumbelliferyl beta-D-glucopyranoside as substrate after 15 mins by fluorimetric analysis. A digest of the protocol:
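Purified human cytosolic neutral β-glucosidase was preincubated 15 min at room temperature with a 3-fold compound dilution series. An equal volume of 10 mM 4-MU β-D-glucoside in 100 mM citrate–phosphate pH 7.0 was added, then incubated 30 min at 37 °C. The reaction was stopped with 4-fold excess 100 mM 2-amino-2-methylpropanol and read at ex 365/em 460 nm. IC50 came from nonlinear fitting.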

For series [11], the species on record is Homo sapiens. Nature of the series: Activation of beta-N-acetyl hexosaminidase in gaucher patient fibroblast using 4-methylumbelliferyl N-acetyl-beta-D-glucosaminide as substrate. Put shortly: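 Patient fibroblasts (GD, homozygous mutant GBA) grown in α-MEM with 10% FCS at 37 °C, CO2, with compound for 5 days. Lysates prepared in pH 5.5 citrate–phosphate with Triton X-100 and taurocholate. Lysosomal β-N-acetyl hexosaminidase activity read with fluorogenic 4-MU N-acetyl-β-D-glucosaminide at each compound concentration.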

The nature of series [12]: Cytotoxicity against gaucher patient fibroblast assessed as decrease in cell viability at 10 uM after 5 days by alamar blue assay. Format: cell-based. The settings on record: human, 120 h. Put shortly:
(§2)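 Viability of GD patient fibroblasts grown with compound at 10, 33 and 100 μM was read by a resazurin-based spectrophotometric assay.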
A general note: Resazurin is reduced to fluorescent resorufin, in cell work by metabolically active cells.

Series [13] can be described thus: Cytotoxicity against gaucher patient fibroblast assessed as decrease in cell viability at 100 uM after 5 days by alamar blue assay. It counts as cell-based. As to conditions: human, 120 h. Put shortly: as §2

The Ki is a measure of affinity in units of concentration, obtained from inhibition or displacement. Lower therefore signals tighter binding. In series [1], `CCCCSCC[C@H]1NC[C@@H](O)[C@H](O)[C@H]1O` came in with a Ki of 18 nM. Besides, the inhibition result (in [2]; in the series listed under Homo sapiens [3]; in [4]) was “inactive” throughout. The deltaTm in series [5] came to 11 K. In addition, the fold change (FC) is 2.4 in series [6] and 1.3 in the series listed under Homo sapiens [7]. The Activity is 18 nM in series [8] and 12 nM in the series filed under Homo sapiens [9].
On to `O[C@@H]1[C@@H](O)[C@@H](CCSCCc2ccccc2)NC[C@H]1O`, for which the Ki in series [1] was found to be 3 nM. Further, the inhibition result (in [2]; in the series filed under Homo sapiens [3]; in [4]) was “inactive” throughout. Besides, in series [5], the deltaTm was found to be 14 K. For the same compound, the fold change (FC) in series [6] is 2.2; in the series listed under Homo sapiens [7] it was 1.1. The Activity in series [8] was determined as 2.8 nM; in the series filed under Homo sapiens [9], 2.1 nM.
The IC50 is the concentration that gives 50% inhibition. In series [1], `CCCCCCCCSCC[C@H]1NC[C@@H](O)[C@H](O)[C@H]1O.Cl` showed a Ki of 0.4 nM. Further, the inhibition result (in [2]; in the series filed under Homo sapiens [3]; in [4]) was “inactive” each time. Moreover, the IC50 in series [10] was found to be 2000 nM. In addition, the inhibition result in the series filed under Homo sapiens [11] is “Active”. The Activity result was “Toxic” in [12], 1 nM in series [8] and 0.6 nM in the series listed under Homo sapiens [9]. Moreover, the deltaTm in series [5] worked out at 20 K. For the same compound, the fold change (FC) in [6] turned out to be 1.6; in the series listed under Homo sapiens [7] it was 1.2.
In the case of `O[C@@H]1[C@@H](O)[C@@H](CCSC2CCCC2)NC[C@H]1O`, the affinity in series [1], expressed as Ki, was 6 nM. Besides, the inhibition result (in series [2]; in the series filed under Homo sapiens [3]; in series [4]) was “inactive” in each case. Further, the deltaTm in series [5] was determined as 11 K. In addition, the values for the fold change (FC) (in [6]; in the series filed under Homo sapiens [7]) were 2.2 and 1.4, respectively. Besides, the Activity in series [8] came out at 5.3 nM; in the series listed under Homo sapiens [9], 1.2 nM.
`CCCCCCSCC[C@H]1NC[C@@H](O)[C@H](O)[C@H]1O.Cl` registered a Ki in [1] of 1.8 nM. Also, the inhibition entry (in [2]; in the series listed under Homo sapiens [3]; in series [4]) was “inactive” in each case. Moreover, the Activity entry in series [13] is “Toxic”; in [8], 2.7 nM; in the series listed under Homo sapiens [9], 0.6 nM. Moreover, the deltaTm in series [5] amounted to 15 K. Moreover, the fold change (FC) in [6] was 2.1; in the series listed under Homo sapiens [7], 1.3.
In turn, `O[C@@H]1[C@@H](O)[C@@H](CCSCc2ccccc2)NC[C@H]1O` yielded a Ki in series [1] of 19 nM. Besides, the inhibition entry (in [2]; in the series filed under Homo sapiens [3]; in [4]) was “inactive” in each case. Besides, the deltaTm in series [5] stood at 13 K. In addition, the values for the fold change (FC) (in series [6]; in the series filed under Homo sapiens [7]) were 2.1 and 1.1, respectively. Further, the results for the Activity (in series [8]; in the series filed under Homo sapiens [9]) were 1.6 nM and 2.6 nM, respectively.

Values taken from ChEMBL document CHEMBL2029267, “Rapid assembly of a library of lipophilic iminosugars via the thiol-ene reaction yields promising pharmacological chaperones for the treatment of Gaucher disease” (J Med Chem, 2012).
